Measurements collected from several papers.
Compare with care: the assays were run in different laboratories.
Target: Mitogen-activated protein kinase 11 (MAPK11, Homo sapiens, UniProt Q15759)

| test | setting | measurement | value | Structure (SMILES) |
| --- | --- | --- | --- | --- |
| enzyme activity, inhibitor | 1 µM | inhibition | 0% | CC#CC(=O)N1CCC[C@H]1c1nc(-c2ccc(C(=O)Nc3ccccn3)cc2)c2c(N)nccn12 |
| binding, competition with immobilised ligand | 1 µM | remaining binding | 100% | CN1CCN(C(=O)c2ccc(NC(=O)Nc3ccc(N(C)c4ccnc(Nc5ccc(CS(C)(=O)=O)cc5)n4)cc3)cc2)CC1 |
| cell-free assay | 1 µM | remaining signal | 82% | C#Cc1cnc(Nc2ccnc(CO)c2)nc1Nc1ccccc1S(C)(=O)=NC#N (stereo not shown) |
| binding, competition with immobilised ligand | 0.5 µM | remaining binding | 87% | CCCCC(=O)Nc1ccc(-c2ccc3ncn(CCC)c(=O)c3c2)cn1 |
| cell-free assay, competition with immobilised ligand | 25 µM | remaining binding | 100% | N#Cc1ccc(NC(=O)Nc2ccccc2)cc1 |
| enzyme activity, inhibitor | 1 µM | activity vs control | 108% | CC(C)S(=O)(=O)c1ccc2nccc(Nc3ccc4sc(C5CCCC5)nc4c3)c2c1 |
| enzyme activity, inhibitor | 0.2 µM | inhibition | 21.9% | C#Cc1cc(-c2cc(Nc3nc(N[C@@H](C)c4ccc(F)cn4)ncc3Cl)n[nH]2)ccc1C=O |
| enzyme activity, inhibitor | 1 µM | inhibition | 2% | C=CC(=O)N1CCC[C@@H](n2nc(-c3ccc(Oc4ccccc4)cc3)c3c(N)ncnc32)C1 |
| binding, competition with immobilised ligand | 1 µM | remaining binding | 34% | Cc1ccc(NC(=O)c2ccnc(C(F)(F)F)c2)cc1-c1cc(OCCO)nc(N2CCOCC2)c1 |
| enzyme activity, inhibitor | 0.1 µM | inhibition | 5.56% | Cc1cc(O)c(-c2ccc([C@@H](C)CN(C)C)cc2)c2c1[nH]c(=O)c1sccc12 |
